MEKK2 mut-MEK5: signal of MEK5 binding to mutant human MEKK2 PB1 domain; hit rate 0.35% among 290,000; bead flow cytometry, Alexa488-MEK5 binding to MEKK2 mutant; AID 1530; percent response, % at 10 µM; in the data active = percent response above about 24%, passing the limit was not always enough
Lipid droplet: hepatic lipid droplet formation modulation. AML12 mouse hepatocytes, oleate lipid droplets, BODIPY imaging. inhibition, % at 6.5 µM. hit rate 0.4% among 240,000;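 active = lipid droplet intensity inhibited by at least 50%, with more than 500 cells counted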
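Material: mouse AML12 hepatocyte cell line, fixed after treatment; Timing: compound with oleate, overnight; Technique: high-content imaging of BODIPY-stained droplets and DAPI nuclei; Probe or stimulus: oleate, 100 µM final; Dosing: compound at 6.5 µM only.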
MEKK3 PB1 HTS: modulators (inhibitors or enhancers) of MEK5 binding to human MEKK3 PB1 domain | bead-based flow cytometry, Alexa488-MEK5 binding to MEKK3; actives lie on both sides; 0 = blocked by unlabeled MEK5, 100 = vehicle | binding response (% of control), % at 10 µM | hit rate 1.4% among 290,000;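 active = binding response more than 3 SD above or below the average of its plate-row segment, actives on both sides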;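 note: Alexa488 bead fluorescence after subtracting the streptavidin-only scavenger bead signal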
MEKK2 WT-MEK5: raises or lowers MEK5 binding to wildtype human MEKK2 PB1 domain | binding response (% of control), % at 10 µM | Q9Y2U5 | bead flow cytometry, Alexa488-MEK5 binding to MEKK2 WT; actives lie on both sides | hit rate 1.1% among 290,000; in the data active = binding response below about 67% or above about 130%
Hep lipid conf: confirmation of inhibitors of hepatic lipid droplet formation; inhibition, % at 5.2 µM; AID 463183; hit rate 65% among 870; AML12 mouse hepatocytes, BODIPY lipid droplet imaging; droplets induced with 100 µM oleic acid; shares compounds with Lipid droplet;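 active = inhibition of lipid droplet metric at least 50%, with more than 300 cells in each of four replicates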;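 note: plate controls were DMSO with oleic acid for no effect and 5 µM Triacsin-C for full effect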
AML12 cytotox: AML12 hepatocyte cytotoxicity (counter-screen) | shares compounds with Lipid droplet | AML12 mouse hepatocytes, DAPI nuclear morphology cytotoxicity imaging; stronger effect = higher value; cells fed 100 µM oleate overnight | z-score at 5 µM | hit rate 3% among 870; in the data active = z-score above about 6.3;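 note: compound exposure lasted overnight at 37 °C before fixation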
AML12 tox ATP: AML12 hepatocyte cytotoxicity, confirmed; AID 463219; AML12 mouse hepatocyte viability, ATP luminescence; cells loaded with 100 µM oleic acid; 530 tested, under 10 active; shares compounds with Lipid droplet; cytotoxicity, % at 50 µM;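 active = cytotoxicity above 50% in each of four replicates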;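 note: compound exposure lasted overnight at 37 °C before the ATP read; 0% = DMSO-treated cells and 100% = wells with no cells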
Numbers without * were called inactive. Sampled rows, rich in hits. Any-hit rate of the full collection: about 2.6%.

For CSc1ccccc1NC(=O)C1CCCN(S(C)(=O)=O)C1 (configuration not stated) the results were MEKK2 mut-MEK5 12.0, Lipid droplet 2.6, MEKK3 PB1 HTS 105.0 and MEKK2 WT-MEK5 107.0.
`COc1ccc(N=C/C=C2/C=C(c3ccccc3)OC(C)(C)O2)cc1` gave MEKK2 mut-MEK5 6.0, Lipid droplet 61.2*, MEKK3 PB1 HTS 110.0, MEKK2 WT-MEK5 105.0, Hep lipid conf -8.2 and AML12 cytotox -0.0539.
Screening O=C(Nc1nc(-c2cccs2)c(-c2cccs2)s1)C1CCCC1 returned MEKK2 mut-MEK5 0.0, Lipid droplet 54.5*, MEKK3 PB1 HTS 107.0, MEKK2 WT-MEK5 99.0, Hep lipid conf 93.7* and AML12 cytotox -0.484.
Screening Cc1cc2ccccc2n1CCNC(=O)C(C)C returned MEKK2 mut-MEK5 0.0, Lipid droplet -1.7, MEKK3 PB1 HTS 106.0 and MEKK2 WT-MEK5 93.0.
Screening O=C(CCNC(=O)C1CCN(S(=O)(=O)c2ccc(F)cc2)CC1)NCc1ccccc1Cl returned MEKK2 mut-MEK5 3.0, Lipid droplet 50.6*, MEKK3 PB1 HTS 99.0, MEKK2 WT-MEK5 102.0, Hep lipid conf 21.8 and AML12 cytotox -0.597.
O=C(CSc1ccc2c(c1)OCCO2)Nc1ccc(N2CCOCC2)cc1 was read as MEKK2 mut-MEK5 -5.0, Lipid droplet 10.2, MEKK3 PB1 HTS 79.0 and MEKK2 WT-MEK5 89.0.
For Cc1occc1C(=O)N/N=C/c1ccc(OCc2ccccc2)cc1 the results were MEKK2 mut-MEK5 1.0, Lipid droplet 59.6*, MEKK3 PB1 HTS 103.0, MEKK2 WT-MEK5 100.0, Hep lipid conf 16.6 and AML12 cytotox 0.705.
For O=C(CSCc1cccc(Br)c1)N=Nc1c(O)[nH]c2ccccc12 the results were MEKK2 mut-MEK5 0.0, MEKK3 PB1 HTS 102.0 and MEKK2 WT-MEK5 99.0.
C/C(=N\S(=O)(=O)c1ccc(C)cc1)NC(=S)Nc1ccc(C)cc1 was read as MEKK2 mut-MEK5 -14.0, Lipid droplet -21.3, MEKK3 PB1 HTS 60.0 and MEKK2 WT-MEK5 65.0.
CCCCCC(O)(c1ccc(OCC)cc1)C(CN1CCOCC1)c1ccccc1 (configuration not stated) was read as MEKK2 mut-MEK5 11.0, Lipid droplet 53.8*, MEKK3 PB1 HTS 108.0, MEKK2 WT-MEK5 109.0, Hep lipid conf 72.9*, AML12 cytotox 0.218 and AML12 tox ATP -8.2.
Screening COc1cccc(-c2nc(-c3ccccc3)nc(N3CCN(C)CC3)c2C#N)c1 returned MEKK2 mut-MEK5 12.0, Lipid droplet 19.3, MEKK3 PB1 HTS 100.0 and MEKK2 WT-MEK5 136.0.
For COc1ccc(/C=C(/NC(=O)c2cccs2)C(=O)Nc2ccc(C)cc2)cc1OC the results were MEKK2 mut-MEK5 -3.0, Lipid droplet 60.7*, MEKK3 PB1 HTS 95.0, MEKK2 WT-MEK5 99.0, Hep lipid conf 99.9*, AML12 cytotox 0.208 and AML12 tox ATP 8.9.
`O=C(COc1ccc(Cl)cc1Br)N1CCN(c2ccccc2)CC1` gave MEKK2 mut-MEK5 5.0, MEKK3 PB1 HTS 101.0 and MEKK2 WT-MEK5 103.0.
CCC(C(=O)NCc1cccc(C)c1)n1nc(C)c2c(C)n(-c3ccccc3)nc2c1=O (configuration not stated) was read as MEKK2 mut-MEK5 2.0, Lipid droplet 64.0*, MEKK3 PB1 HTS 98.0, MEKK2 WT-MEK5 100.0, Hep lipid conf 78.2*, AML12 cytotox -0.533 and AML12 tox ATP 21.6.
For Cc1cc(C)c2c(=O)cc(C(=O)NCc3ccccc3)oc2c1 the results were MEKK2 mut-MEK5 -3.0, Lipid droplet -5.1, MEKK3 PB1 HTS 97.0 and MEKK2 WT-MEK5 96.0.
Screening CCOc1ccc(CC(=O)Nc2ccc(NC(=O)c3ccco3)cc2)cc1OCC returned MEKK2 mut-MEK5 -6.0, Lipid droplet 56.9*, MEKK3 PB1 HTS 102.0, MEKK2 WT-MEK5 98.0, Hep lipid conf 98.2*, AML12 cytotox -0.0861 and AML12 tox ATP 9.4.

Source: PubChem BioAssay
